Compound activity as filed in PubChem.
ATG4B inhibitor: ATG4B protease inhibitors, primary screen, biochemical, fluorescence, uHTS | ATG4B cleavage of LC3-PLA2, NBD-HPC fluorescence, 1 h | Cysteine protease ATG4B (Homo sapiens), Q9Y4P1 | AID 504462, 2011 | inhibition, % at 8.33 µM | 340,000 tested, 0.51% active; in the data active = inhibition above about 40%
Target sequence (Q9Y4P1 whole entry, looked up): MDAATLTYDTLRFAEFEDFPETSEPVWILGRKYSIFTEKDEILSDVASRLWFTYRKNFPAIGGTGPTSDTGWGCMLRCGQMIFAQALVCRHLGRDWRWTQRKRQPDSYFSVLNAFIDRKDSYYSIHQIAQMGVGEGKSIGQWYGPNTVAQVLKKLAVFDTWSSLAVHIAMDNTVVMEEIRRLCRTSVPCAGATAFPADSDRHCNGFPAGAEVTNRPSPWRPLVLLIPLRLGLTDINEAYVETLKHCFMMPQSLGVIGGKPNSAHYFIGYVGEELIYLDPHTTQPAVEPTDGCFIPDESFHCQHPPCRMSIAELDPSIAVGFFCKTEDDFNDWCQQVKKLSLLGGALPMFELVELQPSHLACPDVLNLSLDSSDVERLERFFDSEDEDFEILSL
TbMetRS inhib: T. brucei MetRS inhibitors, primary screen, biochemical, luminescence; AID 624268, 2012; methionyl-tRNA synthetase (Trypanosoma brucei brucei); inhibition, % at 11.9 µM; purified T. brucei MetRS, ATP depletion, Kinase-Glo luminescence; 360,000 tested, 0.4% active;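 active = inhibition above a per-plate cutoff of the control wells' mean inhibition plus 3 SD, cut at about 5.5% in these data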;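 note: 0% = DMSO wells median and 100% = median of wells with control inhibitor compound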
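Test system: purified T. brucei MetRS enzyme. Also added: ATP, methionine and E. coli bulk tRNA substrates. Compound: 11.9 µM single point. Schedule: 15 min enzyme-compound preincubation, 2 h reaction, 10 min detection, 25 °C. Signal: luciferase luminescence of residual ATP, Kinase-Glo. Evaluation: percent inhibition versus plate control medians. Controls: DMSO wells, low control.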
UCH37 inh: inhibitors of human UCH37 deubiquitinase, primary screen, biochemical, Ub-AMC cleavage, fluorescence. Ubiquitin carboxyl-terminal hydrolase isozyme L5 (Homo sapiens), Q9Y5K5. purified proteasome/UCH37. inhibition, % (test concentration not listed). 330,000 tested, 0.33% active. AID 588478, 2011;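 active = mean inhibition over replicate wells above about 20%, limit read from the data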;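 note: 0% = compound-free wells with enzyme and 100% = wells lacking proteasome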
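Schedule: 30 min plus 25 min, room temperature / Material: human UCH37 within purified proteasomes / Technique: AMC fluorescence intensity at 355/460 nm / Buffer or medium: pH 7.4 Tris-HCl (50 mM) with ovalbumin, ATP-MgCl2, DTT / Controls: wells without proteasome as full block, compound-free enzyme plus substrate as uninhibited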
Rin1 Abl inh: inhibitors of Rin1-Abl protein binding, primary screen, biochemical, TR-FRET. AID 588664, 2011. Tyrosine-protein kinase ABL1 (Homo sapiens) + Ras and Rab interactor 1 (Homo sapiens), …. 360,000 tested, 0.4% active. inhibition, % at 7.35 µM; in the data active = inhibition above about 5%, passing the limit was not always enough
Tb MetRS conf: T. brucei MetRS inhibitors, confirmation, biochemical, luminescence; shares compounds with TbMetRS inhib; T. brucei MetRS enzyme, luminescence (ATP depletion); inhibition, % at 11.9 µM; 1,400 tested, 93% active; in the data active = inhibition above about 7%
Jurkat cytotox: Jurkat T cell cytotoxicity, cytotoxicity control for T. brucei MetRS inhibitor project, luminescence, high throughput; shares compounds with TbMetRS inhib; Jurkat cells viability, ATP luminescence; inhibition, % at 8.3 µM; 1,400 tested, 12% active; AID 624413, 2012; in the data active = inhibition above about 15%;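 note: 0% = vehicle and 100% = reference inhibitor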
TbMetRS FP orth: T. brucei MetRS inhibitors, orthogonal assay for T. brucei MetRS inhibitor project, biochemical, fluorescence polarization | shares compounds with TbMetRS inhib | purified T. brucei MetRS | inhibition, % at 11.9 µM | 1,400 tested, 44% active | AID 651607, 2012; in the data active = inhibition above about 17%;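 note: 0% = vehicle wells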
Starred values were filed as active, the others as inactive; . = not tested or not shown. A selection: hits, their analogues and other compounds. The true share with any hit is near 1.4%.

SMILES	ATG4B inhibitor	TbMetRS inhib	UCH37 inh	Rin1 Abl inh	Tb MetRS conf	Jurkat cytotox	TbMetRS FP orth
O=C1[C@@H]2Cc3c([nH]c4ccccc34)C(c3cccc([N+](=O)[O-])c3)N2C(=O)CN1C1CCN(Cc2ccccc2)CC1 (stereo not given in full)	.	91*	.	1	94*	0	74*
CN1CCN(c2ncnc3c2[nH]c2ccc(F)cc23)CC1	1	1	-52	0	.	.	.
Cc1cc(C)n(CCC(=O)N/N=C/c2c(O)ccc3ccccc23)n1	-22	6.5*	.	-2	14*	87*	11
O=C(CSc1nc2ccc([N+](=O)[O-])cc2[nH]1)c1ccc2ccccc2c1	-20	1	-1	-3	.	.	.
COc1cccc(NC(=O)CSc2nc3ncc(Br)cc3[nH]2)c1	-2	70*	2	6	85*	6	60*
Brc1cnc2nc(SCc3nc4ccccc4[nH]3)[nH]c2c1	-9	57*	1	-1	85*	-2	65*
Cc1ccc2[nH]c3c(N4CCc5ccccc5C4)ncnc3c2c1	30	12*	.	-2	5	47*	9
Cc1cc(C)nc(NS(=O)(=O)c2ccc(NC(=O)Nc3ccccc3)cc2)n1	-5	13*	6	0	16*	2	5
CCN(CC)C(=O)CSc1nc2ncc(Br)cc2[nH]1	-9	2	4	3	.	.	.
CC(C)(CO)NC(=O)CCCOc1ccc(Cl)cc1Cl	1	11*	1	1	13*	4	7
O=C(CCCSc1nc2ccccc2[nH]1)NCc1ccccc1Cl	7	10*	1	-2	17*	7	6
NC(=O)CN1CCN(c2nc(-c3ccc(F)cc3)cs2)CC1	11	0	6	-2	.	.	.
CC(=O)c1cccc(-c2ccnc3c2CC(C(=O)Nc2ccc(Cl)cc2)O3)c1 (stereo not given)	.	19*	.	3	46*	21*	22*
Nc1nnc(-c2ccc(Cl)c(Cl)c2)s1	-2	-1	-7	2	.	.	.
O=C(Nc1ccc(NC(=O)c2ccc(Cl)c(S(=O)(=O)N3CCOCC3)c2)cc1)c1ccccc1	6	0	-27	0	.	.	.
Cc1c(NS(=O)(=O)c2cc(C(=O)NCc3cccc(Cl)c3)ccc2Cl)c(=O)n(-c2ccccc2)n1C	7	11*	2	-2	34*	0	24*
Cc1ccc(-n2cc(-c3ccc([N+](=O)[O-])cc3)[nH]c2=S)c(C)c1	17	0	6	-6	.	.	.
c1ccc2cc(OCc3nc4ccccc4[nH]3)ccc2c1	-14	6.0*	4	-2	6.8*	4	9
C=CCn1c(COc2ccccc2F)nnc1SCC(=O)c1c[nH]c2ccccc12	-3	13*	2	-1	17*	2	7
O=C(N/C(=C\c1cccnc1)c1nc2ccccc2[nH]1)c1cccc(Br)c1	-11	66*	3	-2	80*	-3	57*
CN1CC(=O)NC1=NC(=O)C12CC3CC(CC(C3)C1)C2	-2	-1	0	1	.	.	.
O=C(NCc1nc2ccccc2[nH]1)C1=C[C@H](C2CC2)C[C@H](OCc2ccc(CO)cc2)O1	6	50*	1	3	83*	-1	56*
Cc1noc(C)c1S(=O)(=O)N(C)C[C@H]1Oc2c(NC(=O)Nc3ccccc3)cccc2C(=O)N([C@H](C)CO)C[C@@H]1C	-20	17*	-2	-1	57*	3	25*
COc1ccc(C(=O)NN=CC2CC=CCC2)cc1OC (stereo not given)	.	.	1	.	.	.	.
NC(=NCCc1c[nH]c2ccccc12)NC(=O)c1ccc(Cl)cc1	-17	29*	4	0	35*	2	16
SMILES	ATG4B inhibitor	TbMetRS inhib	UCH37 inh	Rin1 Abl inh	Tb MetRS conf	Jurkat cytotox	TbMetRS FP orth
Cc1ccc2nc(SC(C)C(=O)NCc3ccc4c(c3)OCO4)[nH]c2c1 (stereo not given)	-9	13*	0	4	35*	2	14
COc1ccc(CCCNC(=O)C2(C)Cc3c(-c4cccc(C(N)=O)c4)ccnc3O2)cc1 (stereo not given)	.	6.6*	.	4	5	49*	1
O=C(Nc1cccc2ncccc12)c1ccc(Br)c([N+](=O)[O-])c1	0	31*	5	1	56*	22*	35*
CCOC(=O)CN(C(=O)CSc1nnc2c(n1)[nH]c1ccc(F)cc12)c1ccccc1	-14	6.3*	5	-5	17*	2	10
Cc1cccc(NS(=O)(=O)c2c(C)[nH]c(C)c2C(=O)N2CCCC2)c1	1	26*	3	-1	55*	-8	20*
Cc1[nH]c2ccccc2c1C(=O)C(=O)N1CCN(c2ccccc2Cl)CC1	20	9.0*	2	2	28*	-4	15
O=C(NNc1ccc(Cl)cc1)c1sccc1Cl	0	2	2	-1	.	.	.
CC(C)(Oc1ccc(Cl)cc1)C(=O)OCc1nc2ccsc2c(=O)[nH]1	-5	20*	-1	-2	64*	3	38*
C[C@H]1CN([C@@H](C)CO)C(=O)Cc2cc(NC(=O)Nc3ccccc3)ccc2O[C@H]1CN(C)Cc1ccccc1	-8	9.5*	.	4	31*	4	20*
Cc1ccsc1C=NNC(=O)C(N)=O	.	.	9	.	.	.	.
CNC(=S)NNC(=O)c1ccc(=O)n(Cc2ccc(Cl)cc2Cl)c1	11	7.8*	4	3	20*	11	7
CC1(C)NC(=O)N(CCCOc2ccc(Br)cc2Cl)C1=O	5	11*	6	1	24*	-7	104*
CC(COc1ccccc1)OC(=O)Nc1ccccc1 (stereo not given)	-5	0	3	-1	.	.	.
O=C(NCCNC(=O)Nc1ccc(Cl)cc1)Nc1ccc(Cl)cc1	-7	0	1	2	.	.	.
O=C(Nc1ccccc1)C1=C[C@@H](C2CC2)C[C@@H](OCc2ccc(CO)cc2)O1	0	0	6	2	.	.	.
Cc1nn(-c2ccccc2)c2c1C(c1c(C)[nH]c(C#N)c1C)C(C#N)=C(N)O2 (stereo not given)	-15	-1	1	6	.	.	.
O=C(COC(=O)C1CCN(c2ccc(C(F)(F)F)cn2)CC1)Nc1cccc(F)c1	1	6.0*	2	-1	19*	0	6
CC(C)(C)NC(=O)COC(=O)c1ccc(S(=O)(=O)N2CCCC2)cc1	8	-1	1	3	.	.	.
COc1ccc(CCNS(=O)(=O)c2ccc3c(c2)CC(C)N3C(C)=O)cc1OC (stereo not given)	-2	0	0	1	.	.	.
COc1ccc(Cc2nnc(NC(=O)Nc3ccccc3)s2)cc1OC	-10	7.0*	2	0	21*	6	15
Cc1ccc(C(=O)NC(=S)Nc2cccnc2Cl)cc1	6	0	2	-2	.	.	.
O=C(CCCOc1ccc(Cl)cc1Cl)NCCc1nnc2ccccn12	-9	7.8*	4	2	19*	0	12
